From paper PMC5554913 (ACS Medicinal Chemistry Letters, 2017)

Legend:
[1] = system: human lymphoblasts (CRL-8155); test: Mammalian cell growth inhibition; type: cell-based; conditions: CRL-8155 cell line
Hep G2 cell line = test: Cytotoxicity on Hep G2 cell line; type: cell-based
[2] = system: T. brucei brucei strain BF427; test: T. brucei growth inhibition; type: cell-based; conditions: for improvement in potency compared to compound 1: T. brucei EC50 vs compound 1
CYP3A4 = CYP3A4 (Homo sapiens, UniProt P08684); test: CYP3A4 inhibition; type: in vitro ADME
[3] = system: T. brucei rhodesiense STIB900; test: Mouse efficacy model of acute T. brucei infection; type: in vivo; conditions: five mice, T. brucei rhodesiense STIB900, 50 mg/kg oral gavage b.i.d. days 2-5
How it was run: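 Mice were infected with T. brucei rhodesiense STIB900 on day 0 and placed in groups of five. Test compound was given at 50 mg/kg by oral gavage twice daily on days 2–5, with a vehicle-treated group. Cure meant no detectable parasitemia […] through 60 days postinfection.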

[4] = Metabolic stability in pooled mouse liver microsomes; type: in vitro ADME; conditions: microsome T1/2, mouse microsomes
How it was run: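 Half-life of test compound measured in mouse liver microsomes. Testosterone and dextromethorphan HBr were run alongside as controls and had to fall within acceptable ranges.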

CYP3A4, sequence (P08684 whole entry, species assumed): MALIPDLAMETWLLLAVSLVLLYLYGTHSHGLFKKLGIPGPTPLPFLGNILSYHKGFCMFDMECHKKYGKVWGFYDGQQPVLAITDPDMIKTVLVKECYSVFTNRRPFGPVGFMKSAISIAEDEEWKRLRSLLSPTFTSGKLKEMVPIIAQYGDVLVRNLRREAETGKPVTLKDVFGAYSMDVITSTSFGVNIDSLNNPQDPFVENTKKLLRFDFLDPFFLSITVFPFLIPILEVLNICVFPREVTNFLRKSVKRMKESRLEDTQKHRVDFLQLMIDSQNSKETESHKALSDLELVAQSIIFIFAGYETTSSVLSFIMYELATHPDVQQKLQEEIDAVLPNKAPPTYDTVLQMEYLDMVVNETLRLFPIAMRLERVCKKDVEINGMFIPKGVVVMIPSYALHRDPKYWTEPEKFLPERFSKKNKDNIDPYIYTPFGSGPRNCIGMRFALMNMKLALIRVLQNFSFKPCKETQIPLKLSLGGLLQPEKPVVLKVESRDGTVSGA

COc1ccc(N2C(=O)CN(Cc3ccccc3)C2=S)cc1Cl [Compound 1]
cytotoxicity on CRL-8155 [1]: no detected cytotoxicity | cytotoxicity on Hep G2 (Hep G2 cell line): no detected cytotoxicity

COc1ccc(N2C(=O)CN(Cc3ccccc3)C2=S)cc1N(C)C [Compound 37]
drop in activity compared to 36 ([2]; T. brucei EC50 vs compound 36): 30 fold

COc1ccc(N2C(=O)CN(Cc3cccc(F)c3)C2=S)cc1Cl [Compound 40]
decrease in potency compared to 39 ([2]; T. brucei EC50 vs compound 39): 18 fold

CN(C)c1ccc(N2C(=O)CN(Cc3ccc(F)cc3)C2=S)cc1Cl [Compound 68, 1-(4-fluorobenzyl)-3-(4-dimethylamino-3-chlorophenyl)-2-thiohydantoin]
improvement in potency compared to compound 1 [2]: > 100 fold | IC50 (CYP3A4): 12.8 µM | cures (absence of detectable parasitemia for 60 days postinfection) [3]: 5/5

COc1cc(N2C(=O)CN(Cc3ccc(F)cc3Cl)C2=S)ccc1N(C)C [Compound 76, 1-(2-chloro-4-fluorobenzyl)-3-(4-dimethylamino-3-methoxyphenyl)-2-thiohydantoin]
improvement in potency compared to compound 1 [2]: > 100 fold | cures (absence of detectable parasitemia for 60 days postinfection) [3]: 5/5

C[C@]12CC[C@H]3[C@@H](CCC4=CC(=O)CC[C@@]43C)[C@@H]1CC[C@@H]2O [Testosterone]
half-life at 1.5 µM [4]: 3.97 min

COc1ccc2c(c1)[C@]13CCCC[C@@H]1[C@H](C2)N(C)CC3 [dextromethorphan HBr]
half-life at 1.5 µM [4]: 9.51 min
